The source made the active and inactive calls. No cut-off for these calls is given here.
Experiments:
[1] = test system: H4; assay: Increase in ratio of light chain 3 subunit 2 to light chain 3 subunit 1 in human H4 cells at 3.9 uM after 4 hrs by Western blot; type: functional, cell-based
In short: (§1)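 H4 cells were exposed to compound for 4 h, then lysed. Lysates were blotted with anti-LC3 antibody, with actin as loading control, and the LC3II/LC3I band ratio was taken.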

[2] = test system: H4; assay: Reduction of poly(Q) level in human H4 cells expressing EGFP-Q79-HA after 24 hrs; type: functional, cell-based
In short: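 H4 cells were transiently transfected with an EGFP-Q79-HA expression vector. The medium was replaced 6 h after transfection and compounds were added. Poly(Q) was detected with anti-HA antibody.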

[3] = test system: H4; assay: Increase in light chain 3-GFP+ autophagosome vesicle area per cell in human H4 cells at 3.9 uM after 24 hrs by high throughput fluorescence microscopy relative to control; type: functional
In short: (§2)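 H4 cells stably expressing LC3-GFP, seeded in 96-well plates and exposed to compound for 24 h; fixed in 4% paraformaldehyde, nuclei stained with 3 μg/ml DAPI. Automated fluorescence microscopy scored number, size and intensity of LC3-GFP spots; values expressed relative to DMSO-treated wells, rapamycin positive control. Triplicate wells, mean ± SD; experiments repeated three times.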

[4] = biological target: T1, Serine/threonine-protein kinase mTOR (Homo sapiens, UniProt P42345); assay: Effect on mTOR phosphorylation in human H4 cells at 3.9 uM after 4 hrs; type: cell-based
In short: (§3)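 H4 cells treated with compound for 4 h; lysates analysed by Western blot using anti-phospho/non-phospho mTOR antibody, with actin as loading control; rapamycin used for comparison. Cells grown in DMEM with 10% FBS, penicillin/streptomycin, 2 mM L-glutamine at 37°C, 5% CO2.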

[5] = test system: H4; assay: Increase in light chain 3-GFP+ autophagosome vesicle intensity per cell in human H4 cells at 3.9 uM after 24 hrs by high throughput fluorescence microscopy relative to control; type: functional; in short: as §2
[6] = test system: H4; assay: Increase in FYVE-RFP+ vesicle intensity per cell in human H4 cells after 2 hrs relative to control; type: functional; set-up: concentration or dose not given beside the values
In short: (§4)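 H4 cells stably expressing FYVE-RFP (H4-FYVE), grown in DMEM with 10% FBS, penicillin/streptomycin and 2 mM L-glutamine at 37°C, 5% CO2, seeded in 96-well plates and exposed to compound. Fixed in 4% paraformaldehyde, nuclei stained with 3 μg/ml DAPI, FYVE-RFP+ vesicles quantified by high-throughput fluorescence microscopy against DMSO control. Triplicate wells, mean ± SD.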

[7] = test system: H4; assay: Increase in FYVE-RFP+ vesicle intensity per cell in human H4 cells after 4 hrs relative to control; type: functional; set-up: concentration or dose not given beside the values; in short: as §4
[8] = test system: H4; assay: Increase in FYVE-RFP+ vesicle intensity per cell in human H4 cells after 8 hrs relative to control; type: functional; set-up: concentration or dose not given beside the values; in short: as §4
[9] = test system: H4; assay: Increase in long-lived protein degradation in human H4 cells after 1 hr relative to control; type: functional; set-up: concentration or dose not given beside the values
[10] = test system: H4; assay: Increase in long-lived protein degradation in human H4 cells after 2 hrs relative to control; type: functional; set-up: concentration or dose not given beside the values
[11] = test system: H4; assay: Increase in long-lived protein degradation in human H4 cells after 4 hrs relative to control; type: functional; set-up: concentration or dose not given beside the values
[12] = test system: H4; assay: Increase in long-lived protein degradation in human H4 cells after 24 hrs relative to control; type: functional; set-up: concentration or dose not given beside the values
[13] = test system: H4; assay: Induction of light chain 3-GFP level in human H4 cells at 3.9 uM after 24 hrs by high throughput fluorescence microscopy relative to control; type: functional
In short: (§5)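 H4 cells stably expressing LC3-GFP, kept in DMEM/10% FBS at 37°C, 5% CO2, were seeded in 96-well plates and exposed to compound for 24 h. Cells were then fixed in 4% paraformaldehyde and stained with 3 μg/ml DAPI. Automated fluorescence microscopy scored the number, size and intensity of LC3-GFP spots. Values are percent of DMSO wells, in triplicate, mean ± SD. Rapamycin served as positive control.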

[14] = test system: H4; assay: Increase in light chain 3-GFP+ autophagosome vesicle number per cell in human H4 cells at 3.9 uM after 24 hrs by high throughput fluorescence microscopy relative to control; type: functional; in short: as §5
[15] = biological target: T1, Serine/threonine-protein kinase mTOR; assay: Effect on mTOR phosphorylation in human H4 cells at 3.7 uM after 4 hrs; type: cell-based
In short: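 H4 cells exposed to compound for 4 h. Lysates analysed by Western blot with anti-phospho and anti-total mTOR antibodies, with actin as loading control. Rapamycin served as reference.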

[16] = test system: H4; assay: Increase in light chain 3-GFP+ autophagosome vesicle area per cell in human H4 cells at 3.7 uM after 24 hrs by high throughput fluorescence microscopy relative to control; type: functional
In short: (§6)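 H4 cells stably expressing LC3-GFP, seeded in 96-well plates and exposed to compound for 24 h; screening concentrations were 3–12 μM, with rapamycin 0.22 μM and bafilomycin A1 0.40 μM. Cells fixed in 4% paraformaldehyde and stained with 3 μg/ml DAPI. Number, size and intensity of LC3-GFP spots measured by high-throughput fluorescence microscopy and expressed as percent of DMSO-treated wells. Rapamycin was the positive control. Triplicate wells, mean ± SD; experiments repeated three times.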

[17] = test system: H4; assay: Induction of light chain 3-GFP level in human H4 cells at 3.7 uM after 24 hrs by high throughput fluorescence microscopy relative to control; type: functional
In short: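 H4 cells stably expressing LC3-GFP, grown in DMEM with 10% FBS, penicillin/streptomycin and 2 mM L-glutamine at 37°C, 5% CO2. Cells were seeded in 96-well plates and exposed to library compounds at 3–12 μM for 24 h, then fixed in 4% paraformaldehyde and stained with 3 μg/ml DAPI. LC3-GFP spot number, size and intensity were measured by high-throughput fluorescence microscopy and expressed relative to DMSO. Triplicates, mean ± SD.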

[18] = test system: H4; assay: Increase in light chain 3-GFP+ autophagosome vesicle intensity per cell in human H4 cells at 3.7 uM after 24 hrs by high throughput fluorescence microscopy relative to control; type: functional; in short: as §6
[19] = test system: H4; assay: Effect on FYVE-RFP+ vesicle intensity per cell in human H4 cells after 2 hrs relative to control; type: functional; set-up: concentration or dose not given beside the values; in short: as §4
[20] = test system: H4; assay: Effect on FYVE-RFP+ vesicle intensity per cell in human H4 cells after 4 hrs relative to control; type: functional; set-up: concentration or dose not given beside the values; in short: as §4
[21] = test system: H4; assay: Effect on FYVE-RFP+ vesicle intensity per cell in human H4 cells after 8 hrs relative to control; type: functional; set-up: concentration or dose not given beside the values; in short: as §4
[22] = test system: H4; assay: Increase in ratio of light chain 3 subunit 2 to light chain 3 subunit 1 in human H4 cells at 3.7 uM after 4 hrs by Western blot; type: functional, cell-based
In short: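 H4 cells were treated with each compound for 4 h, then lysed. Lysates were immunoblotted with anti-LC3 antibody, with actin as loading control. LC3II and LC3I bands were compared as an LC3II/LC3I ratio.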

[23] = test system: H4; assay: Increase in light chain 3-GFP+ autophagosome vesicle number per cell in human H4 cells at 3.7 uM after 24 hrs by high throughput fluorescence microscopy relative to control; type: functional
In short: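 H4 cells stably expressing LC3-GFP were grown in DMEM with 10% FBS and 2 mM L-glutamine at 37°C, 5% CO2. They were exposed to each compound for 24 h, with DMSO as negative and rapamycin as positive control. Cells were then fixed in 4% paraformaldehyde and stained with 3 μg/ml DAPI. High-throughput fluorescence imaging scored LC3-GFP spot number, size and intensity, expressed relative to DMSO. Mean ± SD of triplicates; experiments repeated three times.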

[24] = test system: H4; assay: Increase in ratio of light chain 3 subunit 2 to light chain 3 subunit 1 in human H4 cells at 4.9 uM after 4 hrs by Western blot; type: functional, cell-based; in short: as §1
[25] = biological target: T1, Serine/threonine-protein kinase mTOR; assay: Effect on mTOR phosphorylation in human H4 cells at 4.9 uM after 4 hrs; type: cell-based; in short: as §3
[26] = test system: H4; assay: Induction of light chain 3-GFP level in human H4 cells at 4.9 uM after 24 hrs by high throughput fluorescence microscopy relative to control; type: functional; in short: as §5
[27] = test system: H4; assay: Increase in light chain 3-GFP+ autophagosome vesicle intensity per cell in human H4 cells at 4.9 uM after 24 hrs by high throughput fluorescence microscopy relative to control; type: functional; in short: as §2
[28] = test system: H4; assay: Induction of light chain 3-GFP level in human H4 cells at 5.0 uM after 24 hrs by high throughput fluorescence microscopy relative to control; type: functional; in short: as §5
[29] = test system: H4; assay: Increase in light chain 3-GFP+ autophagosome vesicle number per cell in human H4 cells at 4.9 uM after 24 hrs by high throughput fluorescence microscopy relative to control; type: functional; in short: as §5

Compound | Activity [2] | Activity [9] | Activity [10] | Activity [11] | Activity [12] | Activity [19] | Activity [20] | Activity [21] | also measured
C=C(C)[C@H]1O[C@H]2CC[C@@]3(C)[C@@](O)(CC[C@H]4[C@@H]5OC(C)(C)[C@H]6C[C@@H]7C(=C)Cc8c(Cl)cc9[nH]c(c5c9c8[C@@]76O)[C@@]43C)[C@@]23O[C@H]3[C@H]1O [PENITREM A] | Dose-dependent effect | 92.88% | 126.09% | 132.13% | 141.83% |  |  |  | Activity [1]: Active; Activity [3]: 163.15%; Activity [4]: inactive; Activity [5]: 166.85%; Activity [6]: 121.4%; Activity [7]: 87.41%; Activity [8]: 72.71%; Activity [13]: 93.08%; Activity [14]: 146.36%
CCCCc1oc2ccccc2c1C(=O)c1cc(I)c(OCCN(CC)CC)c(I)c1 [AMIODARONE] | Dose-dependent effect | 101.32% | 122.42% | 110.75% | 116.73% | 92.5% | 89.23% | 83.45% | Activity [15]: inactive; Activity [16]: 236.64%; Activity [17]: 138.5%; Activity [18]: 327.25%; Activity [22]: Active; Activity [23]: 189.25%
CN(C)C(=O)C(CCN1CCC(O)(c2ccc(Cl)cc2)CC1)(c1ccccc1)c1ccccc1 [LOPERAMIDE] | Dose-dependent effect | 78.7% | 122.1% | 125.21% | 139.19% | 115.39% | 123.62% | 95.7% | Activity [24]: Active; Activity [25]: inactive; Activity [26]: 126.76%; Activity [27]: 666.5%; Activity [28]: 339.4%; Activity [29]: 235.49%
